According to publication PMC4264455 (British Journal of Cancer, 2014):
Entries after “also recorded” stand apart in the source; their conditions may differ.

Key:
[1] = tested on: patients with advanced refractory solid tumours or non-Hodgkin's lymphoma; test: Phase I dose escalation: safety, tolerability, DLT and adverse events; type: in vivo, human
CDK6 = settings: ref Squires et al, 2009; cited from earlier work
human cancer cell lines = settings: in vitro studies; ref Squires et al, 2010; cited from earlier work
[2] = tested on: markers of CDK activity in tumour biopsies; test: Pharmacodynamic analysis of tumour biopsies; type: in vivo, human; settings: three patients at RP2D, pre-dose vs 24 h after end of infusion
Procedure, shortened: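 Tumour biopsies were taken at 27.0 mg m−2, before dosing and 24 h after the end of a 1-h IV infusion. Samples were immunostained for PCNA, phospho-NPM and Ki67. Read-out was the estimated percentage of positively stained tumour cells.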

[3] = Pharmacokinetic analysis of plasma AT7519 after first 1-h intravenous infusion; type: in vivo, human
[4] = tested on: advanced solid malignancies or non-Hodgkin's lymphoma; test: Anti-tumour activity; type: in vivo, human
Procedure, shortened: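 Test compound given as a 1-h IV infusion on days 1, 4, 8 and 11 every 3 weeks, at 14.4–32.4 mg m−2. Radiological assessment was done after every two cycles. Response was graded by RECIST version 1.1. Treatment continued until progression, unacceptable toxicity or consent withdrawal.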

[5] = tested on: patients with refractory solid tumors; settings: ref Mahadevan et al, 2011, cited from earlier work
[6] = 1-h intravenous infusion on days 1, 4, 8 and 11 every 3 weeks
[7] = 1-h intravenous infusion, day 1 cycle 1, 29 patients
[8] = 19 patients evaluable for efficacy
[9] = five consecutive days every 3 weeks

O=C(NC1CCNCC1)c1n[nH]cc1NC(=O)c1c(Cl)cccc1Cl [AT7519, N-(4-piperidinyl)-4-(2,6-dichlorobenzoylamino)-1H-pyrazole-3-carboxamide]
Neutropenia: No. of patients with AEs of any grade ([1]; 32.4 mg m^−2 (n=5)): 1 No. of patients
Thrombocytopenia: No. of patients with AEs of any grade ([1]; 32.4 mg m^−2 (n=5)): 2 No. of patients
Vomiting: No. of patients with AEs of any grade ([1]; 32.4 mg m^−2 (n=5)): 5 No. of patients
maximum tolerated dose [1, 6]: 32.4 mg m^−2
recommended phase II dose (RP2D) [1, 6]: 27.0 mg m^−2
ALP elevation: Any grade AE No. of patients (%) ([1]; all dose levels (N=32)): 20 (62.5) No. of patients (%)
ALP elevation: Grade 3/4 AE No. of patients (%) ([1]; all dose levels (N=32)): 5 (15.6) No. of patients (%)
AST elevation: Any grade AE No. of patients (%) ([1]; all dose levels (N=32)): 16 (50.0) No. of patients (%)
AST elevation: Grade 3/4 AE No. of patients (%) ([1]; all dose levels (N=32)): 3 (9.4) No. of patients (%)
Anaemia: Any grade AE No. of patients (%) ([1]; all dose levels (N=32)): 28 (87.5) No. of patients (%)
Anaemia: Grade 3/4 AE No. of patients (%) ([1]; all dose levels (N=32)): 1 (3.1) No. of patients (%)
Anorexia: Any grade AE No. of patients (%) ([1]; all dose levels (N=32)): 4 (12.5) No. of patients (%)
Anorexia: Grade 3/4 AE No. of patients (%) ([1]; all dose levels (N=32)): 0 No. of patients (%)
Creatinine elevation: Any grade AE No. of patients (%) ([1]; all dose levels (N=32)): 5 (15.6) No. of patients (%)
Creatinine elevation: Grade 3/4 AE No. of patients (%) ([1]; all dose levels (N=32)): 1 (3.1) No. of patients (%)
Diarrhoea: Any grade AE No. of patients (%) ([1]; all dose levels (N=32)): 5 (15.6) No. of patients (%)
Diarrhoea: Grade 3/4 AE No. of patients (%) ([1]; all dose levels (N=32)): 0 No. of patients (%)
Fatigue: Any grade AE No. of patients (%) ([1]; all dose levels (N=32)): 17 (53.1) No. of patients (%)
Fatigue: Grade 3/4 AE No. of patients (%) ([1]; all dose levels (N=32)): 3 (9.4) No. of patients (%)
Hyperglycaemia (random): Any grade AE No. of patients (%) ([1]; all dose levels (N=32)): 12 (37.5) No. of patients (%)
Hyperglycaemia (random): Grade 3/4 AE No. of patients (%) ([1]; all dose levels (N=32)): 2 (6.3) No. of patients (%)
Infection without neutropenia: Any grade AE No. of patients (%) ([1]; all dose levels (N=32)): 6 (18.8) No. of patients (%)
Infection without neutropenia: Grade 3/4 AE No. of patients (%) ([1]; all dose levels (N=32)): 1 (3.1) No. of patients (%)
Lymphopenia: Any grade AE No. of patients (%) ([1]; all dose levels (N=32)): 27 (84.4) No. of patients (%)
Lymphopenia: Grade 3/4 AE No. of patients (%) ([1]; all dose levels (N=32)): 12 (37.5) No. of patients (%)
Mucositis: Any grade AE No. of patients (%) ([1]; all dose levels (N=32)): 17 (53.1) No. of patients (%)
Mucositis: Grade 3/4 AE No. of patients (%) ([1]; all dose levels (N=32)): 3 (9.4) No. of patients (%)
Nausea: Grade 3/4 AE No. of patients (%) ([1]; all dose levels (N=32)): 0 No. of patients (%)
Neutropenia: Any grade AE No. of patients (%) ([1]; all dose levels (N=32)): 5 (15.6) No. of patients (%)
Neutropenia: Grade 3/4 AE No. of patients (%) ([1]; all dose levels (N=32)): 1 (3.1) No. of patients (%)
Thrombocytopenia: Any grade AE No. of patients (%) ([1]; all dose levels (N=32)): 9 (28.1) No. of patients (%)
Thrombocytopenia: Grade 3/4 AE No. of patients (%) ([1]; all dose levels (N=32)): 0 No. of patients (%)
Vomiting: Any grade AE No. of patients (%) ([1]; all dose levels (N=32)): 11 (34.4) No. of patients (%)
Vomiting: Grade 3/4 AE No. of patients (%) ([1]; all dose levels (N=32)): 0 No. of patients (%)
patients with anaemia ([1]; any grade, all dose levels): 87.5%
patients with fatigue ([1]; any grade, all dose levels): 53.1%
patients with lymphopenia ([1]; any grade, all dose levels): 84.4%
patients with mucositis ([1]; any grade, all dose levels): 53.1%
patients with nausea ([1]; any grade, all dose levels): 31.7%
patients with vomiting ([1]; any grade, all dose levels): 34.4%
No. of patients with DLT ([1]; dose level 14.4 mg m^−2, 5 patients treated, days 1, 4, 8, 11 every 3 weeks): No DLTs and none
patients experienced grade 3 fatigue and mucositis ([1]; grade 3, all dose levels): < 10%
grade 3 or 4 elevation of alkaline phosphatase ([1]; grade 3 or 4, all dose levels): 15.6%
grade 3 or 4 elevation of aspartate transaminase ([1]; grade 3 or 4, all dose levels): 9.4%
patients developing grade 3 or 4 lymphopenia ([1]; grade 3 or 4, all dose levels): 37.5%
patients with grade 3 or 4 fatigue and mucositis ([1]; grade 3 or 4, all dose levels): 9%
IC50 (CDK6): 170 nM
concentrations at which anti-cancer activities were observed (human cancer cell lines): above 100 ng ml^−1
changes in proliferating cell nuclear antigen, pNPM and Ki67 [2]: no consistent changes
plasma clearance [3, 7]: 0.28±0.26 l min^−1 m^−2
volume of distribution [3, 7]: 289±218 l m^−2
dose dependence of Cmax and plasma exposures ([3]; 14.4 to 32.4 mg m^−2): apparent dose proportional increase; also recorded: linear pharmacokinetics
Cmax ([3]; human, plasma, intravenous, 27 mg): 591 ± 358 ng/mL
half-life ([3]; human, plasma, iv): 13.1 ± 4 h
complete or partial response [4, 8]: no complete or partial response; also recorded: no partial response
patients with progressive disease as best response [4, 8]: nine
duration of durable stable disease in one patient ([4]; one patient with metastatic rectal cancer, 10 cycles): 11.1 months
median duration of stable disease ([4]; ten patients with stable disease): 3.3 months
dose at which one patient death from QTc prolongation was reported [5, 9]: 34 mg m^−2 per day
minimal effective biological dose [5, 9]: 28.8 mg m^−2 per day
dose at which dose-limiting toxicity (DLT) was initially seen ([5]; × 5 days): 14.4 mg m^−2 per day
